Measurements taken from ChEMBL document CHEMBL4689842, “EUbOPEN Chemogenomics Library wave 1” (2021).

How the values were obtained:
U2OS [1] = test: Multiplex assay against U2OS; assay type: toxicity, cell-based; details: human
In short: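 Live cells were stained at seeding with Hoechst33342, BioTracker Green Microtubule Cytoskeleton Dye, MitoTracker Red and Annexin V Alexa Fluor 680, then imaged on a CQ1 microscope at 37°C and 5% CO2 after compound addition. CellPathfinder machine-learning gating split cells into Hoechst high-intensity objects or normal cells. Normal cells were split into healthy, pyknosed or fragmented nuclei, and pyknosed cells into mitotic or apoptotic. Tubulin, mitochondrial-mass and membrane-permeability phenotypes are per cents of healthy-nucleus cells.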

U2OS [2] = test: Incucyte cell viability with U2OS; assay type: toxicity, cell-based; details: human, 10 µM, compound concentration 10 uM; further: filed as whole numbers so only -1 and 0 and 1 occur
[3] = 24 h, 1 µM, compound concentration 1 uM, replicate 2
[4] = 24 h, 10 µM, compound concentration 10 uM, replicate 1
[5] = 24 h, 10 µM, compound concentration 10 uM, replicate 2
[6] = 48 h, 1 µM, compound concentration 1 uM, replicate 1
[7] = 48 h, 1 µM, compound concentration 1 uM, replicate 2
[8] = 48 h, 10 µM, compound concentration 10 uM, replicate 1
[9] = 48 h, 10 µM, compound concentration 10 uM, replicate 2

`CCCn1c(=O)c2[nH]c(C34CC5CC(CC3C5)C4)nc2n(CCC)c1=O` [ROLOFYLLINE] was tested, and the “Population Tubulin-Different-Phenotype (%)” value (U2OS [1]; [3]) was 15%, the “Total Cell Count” value (U2OS [1]; [3]) was 83 and the “Population Apoptotic (%)” value (U2OS [1]; [4]) was 60%. For the same compound, the “Population Fragmented Nuclei (%)” value (U2OS [1]; [4]) was 13%, the “Population Healthy Nuclei (%)” value (U2OS [1]; [4]) was 60% and the “Population Hoechst High Intensity Objects (%)” value (U2OS [1]; [4]) was 10%. For the same compound, the “Population Membrane Permeable-Phenotype (%)” value (U2OS [1]; [4]) was 38%, the “Population Mitochondria Different-Phenotype (%)” value (U2OS [1]; [4]) was 84% and the “Population Mitotic Cells (%)” value (U2OS [1]; [4]) was 39%. The “Population Normal (%)” value (U2OS [1]; [4]) was 89%, the “Population Pyknosed Nuclei (%)” value (U2OS [1]; [4]) was 26% and the “Population Tubulin-Different-Phenotype (%)” value (U2OS [1]; [4]) was 98%. The “Total Cell Count” value (U2OS [1]; [4]) was 105, the “Population Apoptotic (%)” value (U2OS [1]; [5]) was 56% and the “Population Fragmented Nuclei (%)” value (U2OS [1]; [5]) was 9%. The “Population Healthy Nuclei (%)” value (U2OS [1]; [5]) was 58%, the “Population Hoechst High Intensity Objects (%)” value (U2OS [1]; [5]) was 5% and the “Population Membrane Permeable-Phenotype (%)” value (U2OS [1]; [5]) was 41%. The “Population Mitochondria Different-Phenotype (%)” value (U2OS [1]; [5]) was 81%, the “Population Mitotic Cells (%)” value (U2OS [1]; [5]) was 43% and the “Population Normal (%)” value (U2OS [1]; [5]) was 94%. The “Population Pyknosed Nuclei (%)” value (U2OS [1]; [5]) was 31%, the “Population Tubulin-Different-Phenotype (%)” value (U2OS [1]; [5]) was 100% and the “Total Cell Count” value (U2OS [1]; [5]) was 120. The “Population Apoptotic (%)” value (U2OS [1]; [6]) was 72%, the “Population Fragmented Nuclei (%)” value (U2OS [1]; [6]) was 9% and the “Population Healthy Nuclei (%)” value (U2OS [1]; [6]) was 78%. The “Population Hoechst High Intensity Objects (%)” value (U2OS [1]; [6]) was 4%, the “Population Membrane Permeable-Phenotype (%)” value (U2OS [1]; [6]) was 2% and the “Population Mitochondria Different-Phenotype (%)” value (U2OS [1]; [6]) was 10%. For the same compound, the “Population Mitotic Cells (%)” value (U2OS [1]; [6]) was 27%, the “Population Normal (%)” value (U2OS [1]; [6]) was 95% and the “Population Pyknosed Nuclei (%)” value (U2OS [1]; [6]) was 12%. The “Population Tubulin-Different-Phenotype (%)” value (U2OS [1]; [6]) was 10%, the “Total Cell Count” value (U2OS [1]; [6]) was 168 and the “Population Apoptotic (%)” value (U2OS [1]; [7]) was 43%. For the same compound, the “Population Fragmented Nuclei (%)” value (U2OS [1]; [7]) was 5%, the “Population Healthy Nuclei (%)” value (U2OS [1]; [7]) was 84% and the “Population Hoechst High Intensity Objects (%)” value (U2OS [1]; [7]) was 2%. The “Population Membrane Permeable-Phenotype (%)” value (U2OS [1]; [7]) was 8%, the “Population Mitochondria Different-Phenotype (%)” value (U2OS [1]; [7]) was 21% and the “Population Mitotic Cells (%)” value (U2OS [1]; [7]) was 56%. The “Population Normal (%)” value (U2OS [1]; [7]) was 97%, the “Population Pyknosed Nuclei (%)” value (U2OS [1]; [7]) was 9% and the “Population Tubulin-Different-Phenotype (%)” value (U2OS [1]; [7]) was 17%. The “Total Cell Count” value (U2OS [1]; [7]) was 103, the “Population Apoptotic (%)” value (U2OS [1]; [8]) was 69% and the “Population Fragmented Nuclei (%)” value (U2OS [1]; [8]) was 18%. The “Population Healthy Nuclei (%)” value (U2OS [1]; [8]) was 43%, the “Population Hoechst High Intensity Objects (%)” value (U2OS [1]; [8]) was 12% and the “Population Membrane Permeable-Phenotype (%)” value (U2OS [1]; [8]) was 35%. The “Population Mitochondria Different-Phenotype (%)” value (U2OS [1]; [8]) was 60%, the “Population Mitotic Cells (%)” value (U2OS [1]; [8]) was 30% and the “Population Normal (%)” value (U2OS [1]; [8]) was 87%. The “Population Pyknosed Nuclei (%)” value (U2OS [1]; [8]) was 37%, the “Population Tubulin-Different-Phenotype (%)” value (U2OS [1]; [8]) was 96% and the “Total Cell Count” value (U2OS [1]; [8]) was 157. The “Population Apoptotic (%)” value (U2OS [1]; [9]) was 66%, the “Population Fragmented Nuclei (%)” value (U2OS [1]; [9]) was 19% and the “Population Healthy Nuclei (%)” value (U2OS [1]; [9]) was 39%. The “Population Hoechst High Intensity Objects (%)” value (U2OS [1]; [9]) was 4%, the “Population Membrane Permeable-Phenotype (%)” value (U2OS [1]; [9]) was 81% and the “Population Mitochondria Different-Phenotype (%)” value (U2OS [1]; [9]) was 68%. The “Population Mitotic Cells (%)” value (U2OS [1]; [9]) was 33%, the “Population Normal (%)” value (U2OS [1]; [9]) was 95% and the “Population Pyknosed Nuclei (%)” value (U2OS [1]; [9]) was 40%. For the same compound, the “Population Tubulin-Different-Phenotype (%)” value (U2OS [1]; [9]) was 100%, the “Total Cell Count” value (U2OS [1]; [9]) was 168 and the “Growth Rate” value (U2OS [2]; 0 h, replicate number 1, timepoint 0 hours) was 1. For the same compound, the “Growth Rate” value (U2OS [2]; 0 h, replicate number 2, timepoint 0 hours) was 0, the “Growth Rate” value (U2OS [2]; 6 h, replicate number 2, timepoint 6 hours) was 1 and the “Growth Rate” value (U2OS [2]; 12 h, replicate number 1, timepoint 12 hours) was 1. The “Growth Rate” value (U2OS [2]; 18 h, replicate number 1, timepoint 18 hours) was 1 and the “Growth Rate” value (U2OS [2]; 24 h, replicate number 1, timepoint 24 hours) was 1.
